In ChEMBL document CHEMBL5653631, “A Potent and Selective ULK1 Inhibitor Suppresses Autophagy and Sensitizes Cancer Cells to Nutrient Stress” (iScience, 2018):

Experiments:
[1] = molecular target: Serine/threonine-protein kinase SIK3 (Homo sapiens) (UniProt Q9Y2K2); test: Inhibition of human recombinant QSK at 40 nM in presence of ATP by radiometric assay relative to control
[2] = molecular target: T1, Activin receptor type-1 (Homo sapiens) (UniProt Q04771); test: Inhibition of human recombinant ALK2 at 40 nM related to control ULK1
T1 sequence (whole entry): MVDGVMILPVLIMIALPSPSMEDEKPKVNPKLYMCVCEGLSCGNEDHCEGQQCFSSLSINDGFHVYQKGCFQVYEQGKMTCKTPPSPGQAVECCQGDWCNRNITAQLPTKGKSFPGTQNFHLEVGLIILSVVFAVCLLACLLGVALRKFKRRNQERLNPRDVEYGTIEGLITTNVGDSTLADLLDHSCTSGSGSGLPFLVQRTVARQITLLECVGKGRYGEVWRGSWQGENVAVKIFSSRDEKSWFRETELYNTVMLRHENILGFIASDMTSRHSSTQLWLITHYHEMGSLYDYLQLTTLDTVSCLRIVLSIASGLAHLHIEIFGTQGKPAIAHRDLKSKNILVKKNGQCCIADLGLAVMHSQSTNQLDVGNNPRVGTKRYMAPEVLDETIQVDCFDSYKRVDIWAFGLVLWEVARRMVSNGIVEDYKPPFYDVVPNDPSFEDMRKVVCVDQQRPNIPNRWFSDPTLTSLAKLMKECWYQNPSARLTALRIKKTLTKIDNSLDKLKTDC
Outline: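 Radiometric activity assays in a panel of 327 human recombinant kinases, each run in duplicate at one inhibitor concentration. Activity remaining is expressed as percent of vehicle control, and percent inhibition is calculated as 100% minus percent activity remaining.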

[3] = molecular target: T2, Serine/threonine-protein kinase D3 (Homo sapiens) (UniProt O94806); test: Inhibition of human recombinant PKD3 at 40 nM in presence of ATP by radiometric assay relative to control
T2 sequence (whole entry): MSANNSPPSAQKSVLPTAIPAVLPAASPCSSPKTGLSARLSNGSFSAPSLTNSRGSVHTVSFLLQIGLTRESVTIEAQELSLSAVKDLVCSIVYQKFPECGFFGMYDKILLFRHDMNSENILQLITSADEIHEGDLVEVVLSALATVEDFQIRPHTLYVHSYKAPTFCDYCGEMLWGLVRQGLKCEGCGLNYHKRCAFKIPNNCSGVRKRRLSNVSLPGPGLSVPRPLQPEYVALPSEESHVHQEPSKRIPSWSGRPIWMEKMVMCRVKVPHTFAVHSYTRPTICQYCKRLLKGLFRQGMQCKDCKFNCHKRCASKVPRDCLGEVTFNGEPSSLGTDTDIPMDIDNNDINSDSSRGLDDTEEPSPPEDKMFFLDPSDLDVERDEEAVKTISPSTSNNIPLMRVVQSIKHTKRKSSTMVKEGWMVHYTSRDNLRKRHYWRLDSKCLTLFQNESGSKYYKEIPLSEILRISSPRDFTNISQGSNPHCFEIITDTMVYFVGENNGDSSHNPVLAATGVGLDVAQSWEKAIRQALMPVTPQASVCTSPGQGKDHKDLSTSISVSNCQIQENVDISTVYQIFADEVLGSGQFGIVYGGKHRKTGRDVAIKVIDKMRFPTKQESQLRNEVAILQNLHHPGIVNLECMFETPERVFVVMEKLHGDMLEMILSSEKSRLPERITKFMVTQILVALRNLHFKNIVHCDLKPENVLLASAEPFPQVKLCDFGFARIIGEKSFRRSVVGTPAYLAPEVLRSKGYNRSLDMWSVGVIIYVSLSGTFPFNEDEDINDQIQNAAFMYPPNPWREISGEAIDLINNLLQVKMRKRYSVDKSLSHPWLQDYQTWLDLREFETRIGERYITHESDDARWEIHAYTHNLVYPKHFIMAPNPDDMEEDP

[4] = molecular target: Leukocyte tyrosine kinase receptor (Homo sapiens) (UniProt P29376); test: Inhibition of human recombinant LTK at 40 nM related to control ULK1
Sequence of Leukocyte tyrosine kinase receptor (Homo sapiens) (P29376 whole entry): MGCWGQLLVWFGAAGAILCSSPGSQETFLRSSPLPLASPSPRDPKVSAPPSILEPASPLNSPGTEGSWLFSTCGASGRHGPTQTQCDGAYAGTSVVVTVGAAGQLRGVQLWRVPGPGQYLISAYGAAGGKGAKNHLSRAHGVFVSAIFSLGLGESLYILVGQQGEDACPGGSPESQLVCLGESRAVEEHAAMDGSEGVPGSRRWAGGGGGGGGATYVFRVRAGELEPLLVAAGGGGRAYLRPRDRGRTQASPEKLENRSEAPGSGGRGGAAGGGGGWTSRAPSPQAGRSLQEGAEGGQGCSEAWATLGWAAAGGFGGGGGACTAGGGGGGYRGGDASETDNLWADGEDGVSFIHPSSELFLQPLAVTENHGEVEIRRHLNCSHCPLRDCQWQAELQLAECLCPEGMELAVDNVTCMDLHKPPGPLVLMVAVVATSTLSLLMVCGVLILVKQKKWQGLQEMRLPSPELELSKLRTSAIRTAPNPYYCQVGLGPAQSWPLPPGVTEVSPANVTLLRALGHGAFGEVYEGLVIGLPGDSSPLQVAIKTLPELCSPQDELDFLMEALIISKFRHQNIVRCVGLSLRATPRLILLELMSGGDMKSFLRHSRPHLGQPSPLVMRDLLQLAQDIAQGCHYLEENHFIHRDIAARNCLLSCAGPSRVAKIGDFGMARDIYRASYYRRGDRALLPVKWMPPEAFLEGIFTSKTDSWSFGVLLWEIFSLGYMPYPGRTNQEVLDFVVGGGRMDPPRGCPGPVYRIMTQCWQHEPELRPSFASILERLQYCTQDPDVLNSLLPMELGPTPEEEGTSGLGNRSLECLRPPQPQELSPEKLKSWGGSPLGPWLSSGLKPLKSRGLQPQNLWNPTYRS

[5] = molecular target: SRSF protein kinase 3 (Homo sapiens) (UniProt Q9UPE1); test: Inhibition of human recombinant MSSK1 at 40 nM in presence of ATP by radiometric assay relative to control
[6] = molecular target: Ephrin type-A receptor 4 (Homo sapiens) (UniProt P54764); test: Inhibition of human recombinant EphA4 at 40 nM in presence of ATP by radiometric assay relative to control
Sequence of Ephrin type-A receptor 4 (Homo sapiens) (P54764 whole entry, the tested form may be a part): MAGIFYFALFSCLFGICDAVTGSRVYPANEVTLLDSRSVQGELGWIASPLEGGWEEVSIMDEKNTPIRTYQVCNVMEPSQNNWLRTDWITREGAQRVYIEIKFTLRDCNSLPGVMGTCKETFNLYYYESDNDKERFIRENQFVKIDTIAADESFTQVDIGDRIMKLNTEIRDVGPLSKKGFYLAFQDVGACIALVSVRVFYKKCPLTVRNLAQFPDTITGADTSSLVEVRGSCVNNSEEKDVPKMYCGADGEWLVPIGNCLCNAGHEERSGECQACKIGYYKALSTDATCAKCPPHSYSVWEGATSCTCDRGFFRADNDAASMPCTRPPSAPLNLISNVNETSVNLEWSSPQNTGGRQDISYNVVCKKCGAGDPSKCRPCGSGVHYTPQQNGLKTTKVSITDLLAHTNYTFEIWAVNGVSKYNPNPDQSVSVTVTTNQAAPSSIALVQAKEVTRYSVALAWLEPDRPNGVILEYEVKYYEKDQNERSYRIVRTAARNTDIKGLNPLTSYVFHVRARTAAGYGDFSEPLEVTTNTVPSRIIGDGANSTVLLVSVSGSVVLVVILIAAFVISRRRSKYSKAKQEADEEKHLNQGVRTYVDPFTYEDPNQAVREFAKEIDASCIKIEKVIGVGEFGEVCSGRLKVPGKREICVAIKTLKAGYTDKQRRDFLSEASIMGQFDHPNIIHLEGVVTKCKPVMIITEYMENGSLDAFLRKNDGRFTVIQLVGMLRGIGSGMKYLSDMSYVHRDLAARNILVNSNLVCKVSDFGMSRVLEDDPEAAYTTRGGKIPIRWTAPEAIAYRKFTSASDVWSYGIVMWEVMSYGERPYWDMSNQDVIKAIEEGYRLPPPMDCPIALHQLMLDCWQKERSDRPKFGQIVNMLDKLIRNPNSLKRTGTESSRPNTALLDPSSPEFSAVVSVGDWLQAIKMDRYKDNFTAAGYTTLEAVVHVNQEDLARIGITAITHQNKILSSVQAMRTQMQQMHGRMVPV

[7] = molecular target: PAS domain-containing serine/threonine-protein kinase (Homo sapiens) (UniProt Q96RG2); test: Inhibition of human recombinant PASK at 500 nM in presence of ATP by radiometric assay relative to control
[8] = molecular target: Serine/threonine-protein kinase 35 (Homo sapiens) (UniProt Q8TDR2); test: Inhibition of human recombinant CLIK1 at 500 nM in presence of ATP by radiometric assay relative to control
[9] = molecular target: Mitogen-activated protein kinase kinase kinase 10 (Homo sapiens) (UniProt Q02779); test: Inhibition of human recombinant MLK2 at 15 nM in presence of ATP by radiometric assay relative to control
[10] = molecular target: SRSF protein kinase 2 (Homo sapiens) (UniProt P78362); test: Inhibition of human recombinant SRPK2 at 15 nM in presence of ATP by radiometric assay relative to control
Sequence of SRSF protein kinase 2 (Homo sapiens) (P78362 whole entry, looked up): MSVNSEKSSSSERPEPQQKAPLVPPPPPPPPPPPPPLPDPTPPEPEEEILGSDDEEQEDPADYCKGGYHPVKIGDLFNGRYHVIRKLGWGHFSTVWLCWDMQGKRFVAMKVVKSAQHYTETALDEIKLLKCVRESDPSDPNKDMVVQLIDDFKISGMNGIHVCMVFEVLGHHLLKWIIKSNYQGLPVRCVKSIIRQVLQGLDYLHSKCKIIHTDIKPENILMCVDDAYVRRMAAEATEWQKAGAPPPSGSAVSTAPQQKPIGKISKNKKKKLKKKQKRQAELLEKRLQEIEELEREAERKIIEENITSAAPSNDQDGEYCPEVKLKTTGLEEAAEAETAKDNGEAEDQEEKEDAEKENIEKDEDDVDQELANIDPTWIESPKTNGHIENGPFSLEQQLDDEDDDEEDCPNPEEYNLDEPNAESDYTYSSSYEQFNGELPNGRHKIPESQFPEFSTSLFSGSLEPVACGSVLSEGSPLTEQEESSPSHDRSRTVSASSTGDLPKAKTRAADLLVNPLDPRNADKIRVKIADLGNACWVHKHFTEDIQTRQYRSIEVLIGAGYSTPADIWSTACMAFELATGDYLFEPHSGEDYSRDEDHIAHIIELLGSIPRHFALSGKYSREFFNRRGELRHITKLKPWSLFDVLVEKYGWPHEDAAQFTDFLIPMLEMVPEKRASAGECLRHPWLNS

[11] = molecular target: Cyclin-dependent kinase 13 (Homo sapiens) (UniProt Q14004); test: Inhibition of human recombinant CHED at 15 nM in presence of ATP by radiometric assay relative to control
[12] = molecular target: Serine/threonine-protein kinase PLK1 (Homo sapiens) (UniProt P53350); test: Inhibition of human recombinant PLK1 at 15 nM in presence of ATP by radiometric assay relative to control
Sequence of Serine/threonine-protein kinase PLK1 (Homo sapiens) (P53350 whole entry): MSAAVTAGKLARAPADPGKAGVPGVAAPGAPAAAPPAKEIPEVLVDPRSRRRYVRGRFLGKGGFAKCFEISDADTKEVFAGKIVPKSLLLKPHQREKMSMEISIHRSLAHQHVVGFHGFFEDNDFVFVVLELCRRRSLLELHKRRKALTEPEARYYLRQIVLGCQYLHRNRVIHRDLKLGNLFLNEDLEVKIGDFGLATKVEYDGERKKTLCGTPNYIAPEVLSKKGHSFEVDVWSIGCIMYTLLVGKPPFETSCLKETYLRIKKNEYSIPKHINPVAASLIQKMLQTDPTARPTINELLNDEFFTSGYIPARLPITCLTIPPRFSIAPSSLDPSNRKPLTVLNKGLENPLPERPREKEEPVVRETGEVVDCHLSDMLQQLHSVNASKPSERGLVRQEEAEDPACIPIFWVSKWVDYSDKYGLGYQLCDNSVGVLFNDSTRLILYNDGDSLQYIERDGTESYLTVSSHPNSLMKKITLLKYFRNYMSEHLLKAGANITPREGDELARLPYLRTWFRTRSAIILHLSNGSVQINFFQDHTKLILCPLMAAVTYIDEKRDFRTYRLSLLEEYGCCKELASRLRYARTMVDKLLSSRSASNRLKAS

[13] = molecular target: MAP kinase-activated protein kinase 2 (Homo sapiens) (UniProt P49137); test: Inhibition of human recombinant MAPKAPK2 at 15 nM related to control ULK1
Sequence of MAP kinase-activated protein kinase 2 (Homo sapiens) (P49137 whole entry, looked up): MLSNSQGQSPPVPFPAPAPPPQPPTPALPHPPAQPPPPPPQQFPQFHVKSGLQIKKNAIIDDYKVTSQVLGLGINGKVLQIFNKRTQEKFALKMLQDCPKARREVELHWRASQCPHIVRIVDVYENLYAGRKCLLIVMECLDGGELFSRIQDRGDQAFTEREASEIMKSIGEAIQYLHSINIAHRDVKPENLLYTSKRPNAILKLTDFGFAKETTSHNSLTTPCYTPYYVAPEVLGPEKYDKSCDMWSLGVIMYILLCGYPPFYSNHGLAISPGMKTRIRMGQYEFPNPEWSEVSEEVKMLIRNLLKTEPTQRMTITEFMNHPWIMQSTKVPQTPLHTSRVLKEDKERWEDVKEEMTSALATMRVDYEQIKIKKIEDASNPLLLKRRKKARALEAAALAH

[14] = molecular target: Tyrosine-protein kinase SYK (Homo sapiens) (UniProt P43405); test: Inhibition of human recombinant SYK at 15 nM in presence of ATP by radiometric assay relative to control
[15] = molecular target: Receptor tyrosine-protein kinase erbB-2 (Homo sapiens) (UniProt P04626); test: Inhibition of human recombinant ErbB2 at 15 nM in presence of ATP by radiometric assay relative to control

Sequence of Serine/threonine-protein kinase SIK3 (Homo sapiens) (Q9Y2K2 whole entry, looked up): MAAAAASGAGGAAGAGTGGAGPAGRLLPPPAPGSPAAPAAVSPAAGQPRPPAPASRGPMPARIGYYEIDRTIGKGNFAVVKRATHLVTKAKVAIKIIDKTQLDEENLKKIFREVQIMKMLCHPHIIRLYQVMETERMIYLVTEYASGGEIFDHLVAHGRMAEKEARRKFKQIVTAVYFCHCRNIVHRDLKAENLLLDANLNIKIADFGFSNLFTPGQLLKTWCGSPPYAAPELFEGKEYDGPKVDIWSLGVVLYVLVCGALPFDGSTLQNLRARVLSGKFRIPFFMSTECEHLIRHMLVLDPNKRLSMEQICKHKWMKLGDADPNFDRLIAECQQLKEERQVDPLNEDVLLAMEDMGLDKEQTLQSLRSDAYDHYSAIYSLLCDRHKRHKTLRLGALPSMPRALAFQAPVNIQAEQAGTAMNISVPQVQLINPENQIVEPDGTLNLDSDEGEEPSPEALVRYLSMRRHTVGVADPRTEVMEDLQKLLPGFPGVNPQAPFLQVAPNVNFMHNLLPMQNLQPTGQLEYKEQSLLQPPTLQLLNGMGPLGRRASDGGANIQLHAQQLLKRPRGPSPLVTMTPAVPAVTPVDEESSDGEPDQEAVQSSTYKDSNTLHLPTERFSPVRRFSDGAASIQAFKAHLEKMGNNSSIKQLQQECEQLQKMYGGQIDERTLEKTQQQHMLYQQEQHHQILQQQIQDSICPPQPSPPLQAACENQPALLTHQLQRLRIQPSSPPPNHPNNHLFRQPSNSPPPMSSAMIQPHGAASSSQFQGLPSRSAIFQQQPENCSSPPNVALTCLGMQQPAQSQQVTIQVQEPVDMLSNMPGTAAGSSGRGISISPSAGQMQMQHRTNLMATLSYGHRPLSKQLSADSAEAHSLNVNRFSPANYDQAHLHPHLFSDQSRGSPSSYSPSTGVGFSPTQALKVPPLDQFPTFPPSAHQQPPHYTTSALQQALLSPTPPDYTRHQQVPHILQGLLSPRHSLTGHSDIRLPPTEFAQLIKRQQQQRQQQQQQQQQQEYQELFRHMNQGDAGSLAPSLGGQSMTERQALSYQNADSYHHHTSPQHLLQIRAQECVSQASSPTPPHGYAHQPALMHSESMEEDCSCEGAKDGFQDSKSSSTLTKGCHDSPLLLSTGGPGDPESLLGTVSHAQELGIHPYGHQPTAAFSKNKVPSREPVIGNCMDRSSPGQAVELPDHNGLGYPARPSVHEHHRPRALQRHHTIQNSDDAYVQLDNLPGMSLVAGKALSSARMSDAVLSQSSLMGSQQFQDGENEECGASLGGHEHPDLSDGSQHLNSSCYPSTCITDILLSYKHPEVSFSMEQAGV

SMILES: O=C(N[C@@H](C1CC1)C(F)(F)F)c1cc(-c2cnn3cc(-c4ccc(F)cc4)cnc23)cs1
- inhibition [1]: 59%
- fold change (FC) [2]: 0.77
- inhibition [3]: 7%
- fold change (FC) [4]: 0
- inhibition [5]: 13%
- inhibition [6]: 0%

SMILES: CNC(=O)c1ccccc1Oc1nc(Nc2cc(OC)c(OC)c(OC)c2)ncc1Br
- inhibition [7]: 10%
- inhibition [8]: 3%

SMILES: CC(C)[C@H](NC(=O)c1cc(-c2cnn3cc(-c4ccc(OCCN5CCCCC5)cc4)cnc23)cs1)C(F)(F)F
- inhibition [9]: 12%
- inhibition [10]: 0%
- inhibition [11]: 0%
- inhibition [12]: 1%
- fold change (FC) [13]: 0
- inhibition [14]: 0%
- inhibition [15]: 0%
